The source of these data is ChEMBL document CHEMBL4680248 (Eur J Med Chem, 2020).

Activity calls are given as the source filed them. No cut-off for these calls is given here. Bounds are passed on as bounds.

As usually defined, the EC50 is the concentration at which the effect is half-maximal. The term IC50 denotes the concentration needed to halve the response being measured. Usually LC50 stands for the concentration lethal to half of the exposed cells or organisms. Low readings indicate greater toxicity, high ones lower toxicity.

Data set [1] concerns the target T1, GABA-A receptor; alpha-1/beta-3/gamma-2 (Homo sapiens, UniProt P14867+P18507+P28472).
T1 sequence (P14867 whole entry): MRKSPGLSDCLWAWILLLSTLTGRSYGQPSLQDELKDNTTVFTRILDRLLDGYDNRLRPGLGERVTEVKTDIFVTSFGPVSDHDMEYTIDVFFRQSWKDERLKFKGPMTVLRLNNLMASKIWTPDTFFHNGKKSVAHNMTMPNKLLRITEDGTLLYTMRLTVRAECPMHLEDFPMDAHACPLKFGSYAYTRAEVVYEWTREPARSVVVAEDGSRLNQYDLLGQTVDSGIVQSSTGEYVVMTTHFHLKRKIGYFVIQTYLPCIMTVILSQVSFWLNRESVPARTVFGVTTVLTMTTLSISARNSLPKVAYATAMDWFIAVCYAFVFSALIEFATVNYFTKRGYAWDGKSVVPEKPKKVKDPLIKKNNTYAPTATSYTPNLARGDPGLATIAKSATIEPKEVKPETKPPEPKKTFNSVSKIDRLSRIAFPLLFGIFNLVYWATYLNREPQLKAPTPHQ
T1 sequence (P18507 whole entry): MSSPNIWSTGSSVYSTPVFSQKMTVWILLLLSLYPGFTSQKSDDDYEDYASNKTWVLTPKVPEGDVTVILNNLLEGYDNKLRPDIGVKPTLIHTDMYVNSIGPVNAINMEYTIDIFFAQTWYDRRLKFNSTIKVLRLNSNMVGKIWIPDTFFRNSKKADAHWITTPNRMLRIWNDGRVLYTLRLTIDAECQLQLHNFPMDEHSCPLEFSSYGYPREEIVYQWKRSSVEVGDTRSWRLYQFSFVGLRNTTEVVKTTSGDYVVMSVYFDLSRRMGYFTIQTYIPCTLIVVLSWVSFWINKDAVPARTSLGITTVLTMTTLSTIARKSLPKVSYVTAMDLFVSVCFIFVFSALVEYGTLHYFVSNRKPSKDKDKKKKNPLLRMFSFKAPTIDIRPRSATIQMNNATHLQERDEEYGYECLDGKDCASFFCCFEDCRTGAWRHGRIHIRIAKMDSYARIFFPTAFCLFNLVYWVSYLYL
T1 sequence (P28472 whole entry): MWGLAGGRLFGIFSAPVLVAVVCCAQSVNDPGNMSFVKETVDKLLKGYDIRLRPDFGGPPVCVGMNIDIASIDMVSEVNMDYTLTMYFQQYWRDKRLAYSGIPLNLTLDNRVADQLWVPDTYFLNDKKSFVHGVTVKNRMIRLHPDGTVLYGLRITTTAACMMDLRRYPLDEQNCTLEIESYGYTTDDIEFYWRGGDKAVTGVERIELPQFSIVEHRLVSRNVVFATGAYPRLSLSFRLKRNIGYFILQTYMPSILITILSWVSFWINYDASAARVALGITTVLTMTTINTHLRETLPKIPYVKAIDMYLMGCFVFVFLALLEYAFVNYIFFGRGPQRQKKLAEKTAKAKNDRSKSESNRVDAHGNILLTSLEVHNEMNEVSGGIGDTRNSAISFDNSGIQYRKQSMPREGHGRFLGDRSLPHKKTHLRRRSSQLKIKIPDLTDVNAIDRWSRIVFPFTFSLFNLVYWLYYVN
Briefly: Positive allosteric modulation of GABAA alpha1beta3gamma2L in HEK cell plasma membrane assessed as increase in [3H]muscimol binding measured after 10 mins by liquid scintillation counting method. Type of data set: cell membranes. In outline:
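HEK293 membranes (100 μg protein) from tetracycline-inducible cells expressing FLAG-tagged human receptors. Incubated 10 min with 2 nM [3H]muscimol (final) and modulator in 10 mM phosphate, 200 mM KCl, 1 mM EDTA, pH 7.4. Filtered on PEI-treated GF/B filters and washed twice with cold buffer. EC50 from fitting a logistic equation (Eqn 1) to pooled concentration-response points from independent experiments.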

In data set [2] the target is T1, GABA-A receptor; alpha-1/beta-3/gamma-2. Briefly: Inhibition of [3H]azietomidate labelling of GABAA alpha1beta3gamma2L (unknown origin) expressed in Xenopus laevis oocytes assessed as reduction in photoincorporation at M236 residues of alpha1 subunit measured after 30 mins in presence of GABA by liquid scintillation counting method. The class given is cell-based, Oocyte.

Data set [3] shares this target. Briefly: Inhibition of [3H]R-mTFD-MPAB labelling of GABAA alpha1beta3gamma2L (unknown origin) expressed in Xenopus laevis oocytes assessed as reduction in photoincorporation at M227 residues of beta3 subunit measured after 30 mins in presence of GABA by liquid scintillation counting method. Type of data set: cell-based.
Another data set concerns Xenopus laevis. Briefly: Anesthetic activity in Xenopus laevis tadpoles assessed as increase in loss of righting reflex incubated for 30 to 60 mins. The class given is functional, organism-based.
Data set [4] concerns the target T1, GABA-A receptor; alpha-1/beta-3/gamma-2. Briefly: Inhibition of [3H]pTFD-di-iPr-BnOH labelling of GABAA alpha1beta3gamma2L (unknown origin) expressed in Xenopus laevis oocytes assessed as reduction in photoincorporation at beta subunit measured after 30 mins in presence of GABA by liquid scintillation counting method. The class given is cell-based.
A short description of data set [5]: Toxicity in Xenopus laevis tadpoles.
For data set [6], the target named is T2, GABA-A receptor alpha-1/beta-3 (Homo sapiens, UniProt P14867+P28472).
T2 sequence (P14867 whole entry): T1 sequence (P14867 whole entry)
T2 sequence (P28472 whole entry): T1 sequence (P28472 whole entry)
Briefly: Positive allosteric modulation of GABAA alpha1beta3 in HEK cell plasma membrane assessed as increase in [3H]muscimol binding measured after 10 mins by liquid scintillation counting method. The class given is cell membranes. In outline: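 Native membranes from tetracycline-inducible HEK293 cells expressing FLAG-tagged human receptors (100 μg protein), [3H]muscimol 2 nM final, plus modulator in 10 mM phosphate, 200 mM KCl, 1 mM EDTA, pH 7.4; 10 min incubation, filtration on PEI-treated GF/B filters, two cold washes. Concentration-response curves from independent experiments fitted to a Hill equation for EC50 and nH.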

The target in data set [7] is T1, GABA-A receptor; alpha-1/beta-3/gamma-2. Briefly: Positive allosteric modulation of GABAA alpha1beta3gamma2L (unknown origin) expressed in Xenopus laevis oocytes assessed as increase in GABA-induced current by two microelectrode voltage-clamp electrophysiology. Type of data set: cell-based, Oocyte. The method, boiled down:
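Human subunit mRNA (0.5–1 ng, α:β:γ 1:1:5) injected into Xenopus oocytes, recorded about 24 h later. Two-electrode voltage clamp at −50 mV, room temperature, ND96 pH 7.6.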

The test system of data set [8] is Oocyte. Briefly: Positive allosteric modulation of GABAA alpha1beta3gamma2L S280W mutant (unknown origin) expressed in Xenopus laevis oocytes assessed as increase in GABA-induced current at 8 uM by two microelectrode voltage-clamp electrophysiology. Particulars: Homo sapiens. Type of data set: cell-based.
Data set [9] deals with Oocyte. Briefly: Positive allosteric modulation of GABAA alpha1beta3gamma2L S270I mutant (unknown origin) expressed in Xenopus laevis oocytes assessed as increase in GABA-induced current at 8 uM by two microelectrode voltage-clamp electrophysiology. The class given is cell-based. Particulars: Homo sapiens.
Data set [10] concerns Oocyte. Type of data set: cell-based. The conditions noted are these: Homo sapiens, filed as positive allosteric modulator, dose 8.0 µM.
In data set [11] the test system is Oocyte. Briefly: Positive allosteric modulation of GABAA alpha1beta3gamma2L I242W mutant (unknown origin) expressed in Xenopus laevis oocytes assessed as increase in GABA-induced current at 8 uM by two microelectrode voltage-clamp electrophysiology. Type of data set: cell-based. The conditions noted are these: Homo sapiens, filed as positive allosteric modulator.

In data set [12] the test system is Oocyte. Briefly: Positive allosteric modulation of GABAA alpha1beta3gamma2L M227W mutant (unknown origin) expressed in Xenopus laevis oocytes assessed as increase in GABA-induced current at 8 uM by two microelectrode voltage-clamp electrophysiology. Type of data set: cell-based. The conditions noted are these: Homo sapiens, filed as positive allosteric modulator.

As to `CC(C)c1cccc(C(C)C)c1CO`, the EC50 in [1] is 40 µM; with Xenopus laevis, 16 µM. The half-inhibitory concentration (IC50) in [2] turned out to be 92 µM; in data set [3], 243 µM.

Take `CC(C)c1cc(C2(C(F)(F)F)N=N2)cc(C(C)C)c1CO`: the EC50 in data set [1] turned out to be 7.4 µM; in [6] it was 2.9 µM; in data set [7], 10 µM; in the data set with Xenopus laevis, 2.5 µM. Further, the IC50 was found to be 460 µM in data set [2], 18 µM in data set [4] and 26 µM in [3]. In data set [5], this compound gave an LC50 of 3.6 µM.

In the case of `OCc1ccccc1` [BENZYL ALCOHOL], the EC50 in data set [1] is more than 50000 µM; in the data set on Xenopus laevis it was 2000 µM.

As for `C=CCC1(c2cccc(C3(C(F)(F)F)N=N3)c2)C(=O)NC(=O)N(C)C1=O` (stereo not drawn), the outcome with Oocyte [8] and with Oocyte [9] was inactive. In addition, the result in the data set on Oocyte [10], in the data set on Oocyte [11] and with Oocyte [12] was Active.

Regarding `CC(C)c1cccc(C(C)C)c1O` [PROPOFOL], the values for the EC50 (in data set [1]; in the data set on Xenopus laevis) were 5.4 µM and 0.63 µM, respectively. Also, the values for the half-maximal inhibitory concentration (IC50) in data set [2], in data set [4] and in data set [3] were 8 µM, 32 µM and 44 µM, respectively.

`OCc1ccc(C2(C(F)(F)F)N=N2)cc1`: the EC50 in data set [1] came out at 700 µM; in the data set on Xenopus laevis it was 28 µM. Besides, the half-inhibitory concentration (IC50) came out at 305 µM in data set [2] and 465 µM in data set [3].
